Assay results reported in ChEMBL document CHEMBL4251566 (Eur J Med Chem, 2018).

Experiments:
[1] = molecular target: Tyrosine-protein kinase BTK (Homo sapiens, UniProt Q06187); test: Inhibition of recombinant full-length N-terminal His-tagged human BTK expressed in baculovirus infected Sf9 insect cells using Poly(4:1 Glu,Tyr) peptide substrate incubated for 60 mins by ADP-Glo luminescence assay
[2] = molecular target: T1, Tyrosine-protein kinase JAK3 (Homo sapiens, UniProt P52333); test: Inhibition of recombinant N-terminal GST-tagged human JAK3 (781 to end residues) expressed in baculovirus infected Sf9 insect cells using Poly(4:1 Glu,Tyr) peptide substrate incubated for 60 mins by ADP-Glo luminescence assay
T1 sequence (P52333 whole entry): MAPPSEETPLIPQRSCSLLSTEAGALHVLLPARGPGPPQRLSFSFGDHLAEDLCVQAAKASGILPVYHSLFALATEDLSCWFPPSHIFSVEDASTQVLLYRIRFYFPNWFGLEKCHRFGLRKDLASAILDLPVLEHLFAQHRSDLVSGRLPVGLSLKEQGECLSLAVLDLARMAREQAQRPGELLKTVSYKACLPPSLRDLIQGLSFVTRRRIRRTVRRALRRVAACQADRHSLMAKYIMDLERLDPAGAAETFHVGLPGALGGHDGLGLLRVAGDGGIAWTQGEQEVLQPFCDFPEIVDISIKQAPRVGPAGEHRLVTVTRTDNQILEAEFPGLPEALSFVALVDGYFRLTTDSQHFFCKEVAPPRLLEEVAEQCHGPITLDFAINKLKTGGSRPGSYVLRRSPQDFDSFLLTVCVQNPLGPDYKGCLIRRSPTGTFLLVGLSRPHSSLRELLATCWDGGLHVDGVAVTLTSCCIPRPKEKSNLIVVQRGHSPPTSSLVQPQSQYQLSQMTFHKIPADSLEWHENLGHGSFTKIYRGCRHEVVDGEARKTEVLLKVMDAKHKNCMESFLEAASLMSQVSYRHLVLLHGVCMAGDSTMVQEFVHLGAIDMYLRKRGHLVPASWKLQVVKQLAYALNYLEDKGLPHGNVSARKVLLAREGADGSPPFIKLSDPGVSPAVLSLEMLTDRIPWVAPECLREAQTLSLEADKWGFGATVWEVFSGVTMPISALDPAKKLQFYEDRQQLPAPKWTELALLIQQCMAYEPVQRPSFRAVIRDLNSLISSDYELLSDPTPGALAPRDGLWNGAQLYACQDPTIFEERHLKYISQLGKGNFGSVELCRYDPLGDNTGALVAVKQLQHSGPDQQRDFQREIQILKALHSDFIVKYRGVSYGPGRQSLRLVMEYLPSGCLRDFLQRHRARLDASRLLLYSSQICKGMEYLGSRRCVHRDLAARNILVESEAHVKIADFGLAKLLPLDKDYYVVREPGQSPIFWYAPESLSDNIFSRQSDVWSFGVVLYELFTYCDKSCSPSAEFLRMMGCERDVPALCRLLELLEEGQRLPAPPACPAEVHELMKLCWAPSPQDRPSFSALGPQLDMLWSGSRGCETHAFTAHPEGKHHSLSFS
Outline: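 ADP-Glo luminescent kinase assay. The kinase reaction ran 60 min at room temperature in 1× kinase buffer. ADP-Glo reagent was added to stop the reaction and deplete ATP, followed by 40 min at room temperature. Detection reagent then converted ADP to ATP for a luciferase readout, followed by 30 min at room temperature. Luminescence was integrated over 0.5–1 s, and IC50 came from curve fitting.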

Ramos [3] = test: Antiproliferative activity against human Ramos cells after 72 hrs by CCK-8 assay
Raji = test: Antiproliferative activity against human Raji cells after 72 hrs by CCK-8 assay; type: functional, cell-based
Outline: (§1)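 CCK-8 viability assay. Cells were seeded at 3000/well in RPMI-1640 with 10% FBS at 37 °C, 5% CO2, for 4 h before treatment. Exposure was 72 h at five concentrations (1.25, 5, 10, 20, 40 µM), each in five replicates. Absorbance was read at 450 nm. IC50 came from dose-response curves, as the mean of at least three separate experiments.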

NAMALVA = test: Antiproliferative activity against human NAMALWA cells after 72 hrs by CCK-8 assay; type: functional, cell-based; outline: as §1
Ramos [4] = test: Induction of apoptosis in human Ramos cells assessed as necrotic cells at 10 uM after 72 hrs by Annexin V-FITC/propidium iodide staining based flow cytometry (reference value: 0.7%); type: functional
Ramos [5] = test: Induction of apoptosis in human Ramos cells assessed as late apoptotic cells at 10 uM after 72 hrs by Annexin V-FITC/propidium iodide staining based flow cytometry (reference value: 0.5%); type: functional
Ramos [6] = test: Induction of apoptosis in human Ramos cells assessed as early apoptotic cells at 10 uM after 72 hrs by Annexin V-FITC/propidium iodide staining based flow cytometry (reference value: 0.0%); type: functional
Ramos [7] = test: Induction of apoptosis in human Ramos cells assessed as viable cells at 10 uM after 72 hrs by Annexin V-FITC/propidium iodide staining based flow cytometry (reference value: 98.7%); type: functional; settings: read-out: Activity
Ramos [8] = test: Induction of apoptosis in human Ramos cells assessed as total apoptosis rate at 10 uM after 72 hrs by Annexin V-FITC/propidium iodide staining based flow cytometry relative to control
PBMC = test: Cytotoxicity against human PBMCs assessed as induction of morphological changes at <10 uM after 24 hrs by AO/PI staining-based phase contrast microscopy; type: cell-based

Sequence of Tyrosine-protein kinase BTK (Q06187 whole entry): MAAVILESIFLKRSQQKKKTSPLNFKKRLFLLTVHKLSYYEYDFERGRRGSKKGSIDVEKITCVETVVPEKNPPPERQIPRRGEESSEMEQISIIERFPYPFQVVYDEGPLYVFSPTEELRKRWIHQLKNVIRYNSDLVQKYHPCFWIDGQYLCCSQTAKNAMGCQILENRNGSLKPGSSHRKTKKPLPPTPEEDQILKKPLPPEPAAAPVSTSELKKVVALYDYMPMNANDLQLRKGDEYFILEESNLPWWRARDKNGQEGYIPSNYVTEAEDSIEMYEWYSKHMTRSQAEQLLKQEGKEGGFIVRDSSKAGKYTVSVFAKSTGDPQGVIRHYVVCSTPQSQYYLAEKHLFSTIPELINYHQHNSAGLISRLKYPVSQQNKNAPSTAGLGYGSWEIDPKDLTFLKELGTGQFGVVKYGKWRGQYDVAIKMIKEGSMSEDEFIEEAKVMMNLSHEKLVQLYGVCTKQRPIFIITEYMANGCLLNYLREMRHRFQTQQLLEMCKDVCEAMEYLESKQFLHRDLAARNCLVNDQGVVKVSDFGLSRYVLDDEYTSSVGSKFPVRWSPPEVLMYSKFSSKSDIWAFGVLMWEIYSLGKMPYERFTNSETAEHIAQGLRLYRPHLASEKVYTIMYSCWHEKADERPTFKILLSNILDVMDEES

Row | SMILES | IC50 [1] | IC50 [2] | IC50 (Ramos [3]) | IC50 (Raji) | IC50 (NAMALVA) | Activity (Ramos [4]) | Activity (Ramos [5]) | Activity (Ramos [6]) | viability at 10 µM (Ramos [7]) | Activity (Ramos [8]) | Activity (PBMC)
1 | C=CC(=O)Nc1cccc(Nc2nc(Nc3ccc(OCCCN4CCN(CC)CC4)cc3C)ncc2F)c1 | 0.09 µM | > 0.1 µM | 18.5 µM | 26 µM | 26.6 µM |  |  |  |  |  | 
2 | C=CC(=O)Nc1cccc(Nc2nc(Nc3ccc(OCCCN4CCN(CC)CC4)cc3C)ncc2Cl)c1 | > 0.1 µM | > 0.1 µM | 14.4 µM | 35.3 µM | 35.2 µM |  |  |  |  |  | 
3 | C=CC(=O)Nc1cccc(Nc2nc(Nc3ccc(OCCCN4CCOCC4)c(OC)c3)ncc2Cl)c1 | 0.0313 µM | 0.00677 µM | 2.49 µM | 5.92 µM | 14.4 µM |  |  |  |  |  | 
4 | C=CC(=O)Nc1cccc(Nc2nc(Nc3ccc(OCCOC)cc3)ncc2F)c1 [SPEBRUTINIB] |  | 0.0225 µM | 14.2 µM | 25.3 µM | 3.42 µM | 4.3% | 20.4% | 21.1% | 54.2% | 41.5% | 
5 | C=CC(=O)Nc1cccc(Nc2nc(Nc3ccc(OC)c(OCCCN4CCOCC4)c3)ncc2F)c1 | 0.0007 µM | 0.00095 µM | 11.3 µM | 13.9 µM | 3.17 µM |  |  |  |  |  | 
6 | C=CC(=O)N1CCC[C@@H](n2nc(-c3ccc(Oc4ccccc4)cc3)c3c(N)ncnc32)C1 [IBRUTINIB] |  |  | 6.62 µM | 20.9 µM | 10.5 µM | 0.1% |  | 37% | 52% | 47.9% | 50%
7 | C=CC(=O)Nc1cccc(Nc2nc(Nc3ccc(OCCCN4CCN(C)CC4)cc3C)ncc2Cl)c1 | 0.0817 µM | 0.0911 µM | 22.6 µM | 25 µM | 24.6 µM |  |  |  |  |  | 
8 | C=CC(=O)Nc1cccc(Nc2nc(Nc3ccc(OCCCN4CCN(CC)CC4)c(Cl)c3)ncc2Cl)c1 | 0.0005 µM | 0.00091 µM | 5.72 µM | 11.4 µM | 2.41 µM |  |  |  |  |  | 
9 | C=CC(=O)Nc1cccc(Nc2nc(Nc3ccc(OC)c(OCCCN4CCOCC4)c3)ncc2Cl)c1 | 0.0008 µM | 0.00069 µM | 7.31 µM | 3.86 µM | 5.17 µM |  |  |  |  |  | 

Second part, led by results:

Row | IC50 [1] | IC50 [2] | IC50 (Ramos [3]) | IC50 (Raji) | SMILES | IC50 (NAMALVA) | Activity (Ramos [4]) | Activity (Ramos [5]) | Activity (Ramos [6]) | viability at 10 µM (Ramos [7]) | Activity (Ramos [8]) | Activity (PBMC)
10 | 0.0105 µM | 0.0216 µM | > 40 µM | 22.5 µM | C=CC(=O)Nc1cccc(Nc2nc(Nc3ccc(OCC(=O)N4CCOCC4)c(OC)c3)ncc2Cl)c1 | 17.2 µM |  |  |  |  |  | 
11 | 0.0893 µM | > 0.1 µM | 18.7 µM | 25.5 µM | C=CC(=O)Nc1cccc(Nc2nc(Nc3ccc(OCCCN4CCOCC4)cc3C)ncc2Cl)c1 | 28 µM |  |  |  |  |  | 
12 | 0.001 µM | 0.00139 µM | 25.6 µM | 5.68 µM | C=CC(=O)Nc1cccc(Nc2nc(Nc3ccc(OCC(=O)N4CCOCC4)cc3)ncc2Cl)c1 | 4.42 µM |  |  |  |  |  | 
13 | 0.0171 µM | 0.0112 µM | > 40 µM | 11.2 µM | C=CC(=O)Nc1cccc(Nc2nc(Nc3ccc(OCC(=O)N4CCOCC4)c(OC)c3)ncc2F)c1 | 15 µM |  |  |  |  |  | 
14 | 0.0007 µM | 0.00106 µM | 2 µM | 22.5 µM | C=CC(=O)Nc1cccc(Nc2nc(Nc3ccc(OCCCN4CCOCC4)c(Cl)c3)ncc2Cl)c1 | 19.4 µM |  |  |  |  |  | 
